Test results published in ChEMBL document CHEMBL1275516, “Macrolide antibiotic-mediated downregulation of MexAB-OprM efflux pump expression in Pseudomonas aeruginosa” (2008).
Converted amounts (≈) assume the structure as drawn.

Columns and labels:
Assay type in all cases: functional
Pseudomonas aeruginosa [1] = assay: Antibacterial activity against Pseudomonas aeruginosa PAO4290 by agar dilution method
In short: (§1)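 Agar dilution on Mueller-Hinton agar with an inoculum of 150 CFU/5 μl per spot. Plates were run with or without 1.0 μg/ml azithromycin incorporated in the agar, and MIC was read for each strain.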

Pseudomonas aeruginosa [2] = assay: Antibacterial activity against Pseudomonas aeruginosa PAO4290 selected after 1.0 ug/ml of azithromycin by agar dilution method; in short: as §1
Pseudomonas aeruginosa [3] = assay: Antibacterial activity against Pseudomonas aeruginosa TNP030 by agar dilution method; in short: as §1
Pseudomonas aeruginosa [4] = assay: Antibacterial activity against Pseudomonas aeruginosa TNP030 selected after 1.0 ug/ml of azithromycin by agar dilution method; in short: as §1
Pseudomonas aeruginosa [5] = assay: Antibacterial activity against MeXAB-OprM deficient Pseudomonas aeruginosa TNP077 by agar dilution method; in short: as §1
Pseudomonas aeruginosa [6] = assay: Antibacterial activity against MeXAB-OprM deficient Pseudomonas aeruginosa TNP077 selected after 1.0 ug/ml of azithromycin by agar dilution method; in short: as §1
Pseudomonas aeruginosa [7] = assay: Inhibition of MexAB-OprM efflux pump expression in Pseudomonas aeruginosa TNP090 mutant harboring las and rhl gene at 0.03 ug/ml by Cat-2,3-diO reporter gene assay relative to untreated control; details: values are per cent of control
In short: (§2)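 Overnight TNP090 (mexB::xylE reporter) preculture diluted 10,000-fold into fresh medium with or without antibiotic, dosed as fractions of the TNP090 MIC. Shaken at 200 rpm, 37°C, for 9 h to A600 ~1.5 (early stationary phase). Extracts made by French press at 130 MPa, then centrifuged at 13,000 × g. Cat-2,3-diO activity expressed relative to drug-free culture.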

Pseudomonas aeruginosa [8] = assay: Inhibition of MexAB-OprM efflux pump expression in Pseudomonas aeruginosa TNP090 mutant harboring las and rhl gene at 0.016 ug/ml by Cat-2,3-diO reporter gene assay relative to untreated control; details: values are per cent of control; in short: as §2
Pseudomonas aeruginosa [9] = assay: Inhibition of MexAB-OprM efflux pump expression in Pseudomonas aeruginosa TNP090 mutant harboring las and rhl gene at 0.125 ug/ml by Cat-2,3-diO reporter gene assay relative to untreated control; details: values are per cent of control; in short: as §2
Pseudomonas aeruginosa [10] = assay: Inhibition of MexAB-OprM efflux pump expression in Pseudomonas aeruginosa TNP090 mutant harboring las and rhl gene at 0.06 ug/ml by Cat-2,3-diO reporter gene assay relative to untreated control; details: values are per cent of control; in short: as §2
Pseudomonas aeruginosa [11] = assay: Inhibition of MexAB-OprM efflux pump expression in Pseudomonas aeruginosa TNP090 mutant harboring las and rhl gene at 1 ug/ml by Cat-2,3-diO reporter gene assay relative to untreated control; details: values are per cent of control; in short: as §2
Pseudomonas aeruginosa [12] = assay: Inhibition of MexAB-OprM efflux pump expression in Pseudomonas aeruginosa TNP090 mutant harboring las and rhl gene at 0.5 ug/ml by Cat-2,3-diO reporter gene assay relative to untreated control; details: values are per cent of control; in short: as §2
Pseudomonas aeruginosa [13] = assay: Inhibition of MexAB-OprM efflux pump expression in Pseudomonas aeruginosa TNP090 mutant harboring las and rhl gene at 0.25 ug/ml by Cat-2,3-diO reporter gene assay relative to untreated control; details: values are per cent of control; in short: as §2
Pseudomonas aeruginosa [14] = assay: Inhibition of MexAB-OprM efflux pump expression in las1 and rhl1 deficient Pseudomonas aeruginosa TNP093 at 1 ug/ml after 9 hrs by Cat-2,3-diO reporter gene assay; details: TNP093, 9 h, values are per cent of control
In short: (§3)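 Reporter strains lacking lasI, rhlI or both were diluted 10,000-fold from overnight culture into fresh medium with or without 1 μg/ml azithromycin. Cultures were shaken at 200 rpm, 37°C for 9 h (A600 ~1.5, early stationary phase). Cat-2,3-diO activity was assayed in cell extracts and […].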

Pseudomonas aeruginosa [15] = assay: Inhibition of MexAB-OprM efflux pump expression in rhl1 deficient Pseudomonas aeruginosa TNP092 at 1 ug/ml after 9 hrs by Cat-2,3-diO reporter gene assay; details: TNP092, 9 h, values are per cent of control; in short: as §3
Pseudomonas aeruginosa [16] = assay: Inhibition of MexAB-OprM efflux pump expression in las1 deficient Pseudomonas aeruginosa TNP091 at 1 ug/ml after 9 hrs by Cat-2,3-diO reporter gene assay; details: TNP091, 9 h, values are per cent of control; in short: as §3
Pseudomonas aeruginosa [17] = assay: Inhibition of MexAB-OprM efflux pump expression in Pseudomonas aeruginosa TNP090 mutant harboring las and rhl gene at 1 ug/ml after 11.5 hrs by Cat-2,3-diO reporter gene assay relative to untreated control; details: TNP090, 11.5 h
In short: (§4)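 Overnight TNP090 preculture diluted 100,000-fold (A600 3 × 10−5) in LB with or without 1 μg/ml azithromycin. Grown at 37°C with 200 rpm rotation and harvested at 5.5 h (AZM) or 4.5 h (drug-free), then at +2, +4 and +6 h. French-press extracts (130 MPa ×3), 13,000 × g supernatant assayed for Cat-2,3-diO. 1 unit = 1 nmol substrate/min/mg protein. Representative of repeated experiments.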

Pseudomonas aeruginosa [18] = assay: Inhibition of MexAB-OprM efflux pump expression in Pseudomonas aeruginosa TNP090 mutant harboring las and rhl gene at 1 ug/ml after 9.5 hrs by Cat-2,3-diO reporter gene assay relative to untreated control; details: TNP090, 9.5 h; in short: as §4
Pseudomonas aeruginosa [19] = assay: Inhibition of MexAB-OprM efflux pump expression in Pseudomonas aeruginosa TNP090 mutant harboring las and rhl gene at 1 ug/ml after 7.5 hrs by Cat-2,3-diO reporter gene assay relative to untreated control; details: TNP090, 7.5 h; in short: as §4
Pseudomonas aeruginosa [20] = assay: Inhibition of MexAB-OprM efflux pump expression in Pseudomonas aeruginosa TNP090 mutant harboring las and rhl gene at 1 ug/ml after 5.5 hrs by Cat-2,3-diO reporter gene assay relative to untreated control; details: TNP090, 5.5 h; in short: as §4
Pseudomonas aeruginosa [21] = assay: Inhibition of MexAB-OprM efflux pump expression in Pseudomonas aeruginosa TNP090 mutant harboring las and rhl gene at 1 ug/ml by Cat-2,3-diO reporter gene assay; in short: as §4
Pseudomonas aeruginosa [22] = assay: Inhibition of MexAB-OprM efflux pump expression in Pseudomonas aeruginosa at 1.0 ug/ml
In short: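 TNP090 (las+ rhl+, mexB::xylE reporter) overnight culture was diluted 100,000-fold (A600 3 × 10−5) into LB with or without 1 μg/ml azithromycin and shaken at 200 rpm, 37°C. Cells were harvested at ~4.5 h (drug-free) or 5.5 h (drug), then at plus 2, 4 and 6 h. Cat-2,3-diO activity was measured in French-press extracts (1 unit = 1 nmol substrate/min/mg protein). Results are representative of repeated experiments.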

Pseudomonas aeruginosa [23] = assay: Antibacterial activity against Pseudomonas aeruginosa TNP090 harboring chromosomal mexB::xylE fusion construct by agar dilution method
In short: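 Agar dilution MIC on Mueller-Hinton agar; inoculum 5 × 10^3 cells per spot.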

Structure (SMILES)	MIC (Pseudomonas aeruginosa [1]) [µg/mL]	MIC (Pseudomonas aeruginosa [2]) [µg/mL]	MIC (Pseudomonas aeruginosa [3]) [µg/mL]	MIC (Pseudomonas aeruginosa [4]) [µg/mL]	MIC (Pseudomonas aeruginosa [5]) [µg/mL]	MIC (Pseudomonas aeruginosa [6]) [µg/mL]	other results
CC1COc2c(N3CCN(C)CC3)c(F)cc3c(=O)c(C(=O)O)cn1c23 (stereo unspecified) [OFLOXACIN]	0.78 (≈ 2.16 µM)	0.78	> 1.56	> 1.56	0.05 (≈ 0.138 µM)	0.05	
C[C@@H](O)[C@H]1C(=O)N2C(C(=O)O)=C(SCCNC=N)C[C@H]12 [IMIPENEM ANHYDROUS]	0.78 (≈ 2.61 µM)	0.78	0.78 (≈ 2.61 µM)	0.78	0.78 (≈ 2.61 µM)	0.78	
CN(C)[C@@H]1C(O)=C(C(N)=O)C(=O)[C@@]2(O)C(O)=C3C(=O)c4c(O)cccc4[C@@](C)(O)[C@H]3C[C@@H]12 [TETRACYCLINE]	12.5 (≈ 28.1 µM)	3.13	50 (≈ 113 µM)	50	0.39 (≈ 0.878 µM)	0.39	response, % of control at 0.03 µg/mL (Pseudomonas aeruginosa [7]): 94%; response, % of control at 0.016 µg/mL (Pseudomonas aeruginosa [8]): 103%; response, % of control at 0.125 µg/mL (Pseudomonas aeruginosa [9]): 51%; response, % of control at 0.06 µg/mL (Pseudomonas aeruginosa [10]): 69%
CC(C)(O/N=C(\C(=O)N[C@@H]1C(=O)N2C(C(=O)[O-])=C(C[n+]3ccccc3)CS[C@H]12)c1csc(N)n1)C(=O)O [CEFTAZIDIME]	1.56 (≈ 2.85 µM)	1.56	3.13 (≈ 5.73 µM)	3.13	0.39 (≈ 0.714 µM)	0.39	
C[C@H]1[C@H](NC(=O)/C(=N\OC(C)(C)C(=O)O)c2csc(N)n2)C(=O)N1S(=O)(=O)O [AZTREONAM]	3.12 (≈ 7.17 µM)	1.56	12.5 (≈ 28.7 µM)	12.5	0.1 (≈ 0.23 µM)	0.1	
CC1(C)S[C@@H]2[C@H](NC(=O)C(C(=O)O)c3ccccc3)C(=O)N2[C@H]1C(=O)O (stereo partly specified) [CARBENICILLIN]	50 (≈ 132 µM)	12.5	200 (≈ 529 µM)	200	0.78 (≈ 2.06 µM)	1.56	
O=C(N[C@H](CO)[C@H](O)c1ccc([N+](=O)[O-])cc1)C(Cl)Cl [CHLORAMPHENICOL]	25 (≈ 77.4 µM)	6.25	200 (≈ 619 µM)	200	0.39 (≈ 1.21 µM)	0.39	
CC[C@H]1OC(=O)[C@H](C)[C@@H](O[C@H]2C[C@@](C)(OC)[C@@H](O)[C@H](C)O2)[C@H](C)[C@@H](O[C@@H]2O[C@H](C)C[C@H](N(C)C)[C@H]2O)[C@](C)(O)C[C@@H](C)CN(C)[C@H](C)[C@@H](O)[C@]1(C)O [AZITHROMYCIN]							response, % of control at 1 µg/mL (Pseudomonas aeruginosa [11]): 37%; response, % of control at 0.5 µg/mL (Pseudomonas aeruginosa [12]): 65%; response, % of control at 0.25 µg/mL (Pseudomonas aeruginosa [13]): 78%; response, % of control at 0.125 µg/mL (Pseudomonas aeruginosa [9]): 85%; response, % of control at 1 µg/mL (Pseudomonas aeruginosa [14]): 100%; response, % of control at 1 µg/mL (Pseudomonas aeruginosa [15]): 90%; response, % of control at 1 µg/mL (Pseudomonas aeruginosa [16]): 99%; inhibition at 1 µg/mL (Pseudomonas aeruginosa [17]): -63%; inhibition at 1 µg/mL (Pseudomonas aeruginosa [18]): -70.2%; inhibition at 1 µg/mL (Pseudomonas aeruginosa [19]): -73%; inhibition at 1 µg/mL (Pseudomonas aeruginosa [20]): -30.9%; Activity (Pseudomonas aeruginosa [21]): 44.3; inhibition at 1 µg/mL (Pseudomonas aeruginosa [22]): 70%; MIC (Pseudomonas aeruginosa [23]): 6.25 µg/mL (≈ 8.34 µM)
CO[C@@H]1[C@@H](OC(N)=O)[C@@H](O)[C@H](Oc2ccc3c(O)c(NC(=O)c4ccc(O)c(CC=C(C)C)c4)c(=O)oc3c2C)OC1(C)C [NOVOBIOCIN]	800 (≈ 1310 µM)	200	> 1200	> 1200	12.5 (≈ 20.4 µM)	12.5	
